Values after ≈ are worked out from the molar mass of the structure shown.
Tests used:
[1] = Cytotoxicity against HEK293 cells after 24 hrs by resazurin dye-based fluorescence analysis; assay type: cell-based; details: human
Procedure, shortened: (§1)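 Cells seeded at 3000 per well in DMEM with 10% FBS. Compound […], applied as a 2-fold dilution series mixed directly with the cells. Incubated 24 h at 37 °C in 5% CO2, then 10 µM resazurin was added for 3 h. Fluorescence read at ex/em 560/590 nm. DMSO served as negative control.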

[2] = target: Inosine-5'-monophosphate dehydrogenase 1 (Homo sapiens, UniProt P20839); test: Inhibition of recombinant human His-tagged IMPDH1 expressed in Escherichia coli BL21 (DE3) using IMP as substrate in presence of NAD
Sequence of Inosine-5'-monophosphate dehydrogenase 1 (P20839 whole entry): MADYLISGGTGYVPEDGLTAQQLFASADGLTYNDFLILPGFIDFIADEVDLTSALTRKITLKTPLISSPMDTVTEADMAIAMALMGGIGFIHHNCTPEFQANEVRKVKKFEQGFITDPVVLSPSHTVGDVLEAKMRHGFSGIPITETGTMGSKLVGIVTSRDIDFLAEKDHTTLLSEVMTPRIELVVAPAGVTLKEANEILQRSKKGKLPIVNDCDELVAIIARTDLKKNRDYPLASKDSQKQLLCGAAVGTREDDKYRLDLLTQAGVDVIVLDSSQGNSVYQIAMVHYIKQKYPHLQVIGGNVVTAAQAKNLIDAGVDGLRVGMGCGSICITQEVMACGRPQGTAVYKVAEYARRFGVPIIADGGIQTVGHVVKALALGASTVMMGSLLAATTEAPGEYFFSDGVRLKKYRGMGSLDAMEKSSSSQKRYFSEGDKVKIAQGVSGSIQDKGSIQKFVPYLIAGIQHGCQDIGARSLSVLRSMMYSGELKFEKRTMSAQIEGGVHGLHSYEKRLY
Procedure, shortened: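 His-tag-cleaved human IMPDH from E. coli BL21(DE3) pLysS at 0.2 µM. NAD 100 µM, IMP 125 µM; reaction started with IMP. NADH followed at 340 nm. Compounds tested 30 to 0.93 µM. IC50 from variable-slope fit normalized to no-inhibitor and 20 µM MPA controls; n ≥ 3.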

[3] = Cytotoxicity against human HepG2 cells after 24 hrs by resazurin dye-based fluorescence analysis; assay type: cell-based; procedure, shortened: as §1
[4] = target: Inosine-5'-monophosphate dehydrogenase 2 (Homo sapiens, UniProt P12268); test: Inhibition of recombinant human His-tagged IMPDH2 expressed in Escherichia coli BL21 (DE3) using IMP as substrate in presence of NAD
Candida albicans = test: Antifungal activity against Candida albicans after 24 hrs by OD530 reading based two fold serial dilution method
Cryptococcus neoformans = test: Antifungal activity against Cryptococcus neoformans after 24 hrs by two fold serial dilution method
[5] = target: Inosine-5'-monophosphate dehydrogenase (Cryptococcus neoformans var. neoformans serotype D (strain JEC21 /ATCC MYA-565) (Filobasidiella neoformans), UniProt Q5KP44); test: Inhibition of recombinant Cryptococcus neoformans His-tagged IMPDH expressed in Escherichia coli BL21 (DE3) using IMP as substrate in presence of NAD
Sequence of Inosine-5'-monophosphate dehydrogenase (Q5KP44 whole entry): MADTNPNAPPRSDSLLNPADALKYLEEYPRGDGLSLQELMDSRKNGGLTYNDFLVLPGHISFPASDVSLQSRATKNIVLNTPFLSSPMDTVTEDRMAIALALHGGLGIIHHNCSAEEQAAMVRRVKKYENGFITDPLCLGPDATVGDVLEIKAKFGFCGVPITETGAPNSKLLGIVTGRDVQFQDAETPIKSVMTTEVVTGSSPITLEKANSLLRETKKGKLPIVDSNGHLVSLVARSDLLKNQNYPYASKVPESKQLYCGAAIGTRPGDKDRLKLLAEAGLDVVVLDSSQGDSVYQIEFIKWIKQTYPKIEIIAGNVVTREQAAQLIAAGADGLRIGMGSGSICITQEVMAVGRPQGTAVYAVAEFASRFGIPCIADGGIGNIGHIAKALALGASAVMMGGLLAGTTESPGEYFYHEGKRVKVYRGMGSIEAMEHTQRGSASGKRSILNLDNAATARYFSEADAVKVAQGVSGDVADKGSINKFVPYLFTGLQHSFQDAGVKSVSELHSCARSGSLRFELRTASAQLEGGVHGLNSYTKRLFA
Procedure, shortened: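 Recombinant C. neoformans IMPDH (E. coli BL21(DE3) pLysS) at 0.2 µM. IMP and NAD each 500 µM; reaction started with IMP. NADH followed at 340 nm. Compounds tested 20 to 0.02 µM. % activity normalized to no-inhibitor and 20 µM MPA controls, fitted by variable-slope dose-response; n ≥ 3.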

[6] = Drug metabolism in DTT containing buffer assessed as formation of 5-phenyl-1,3,4-oxadiazole-2-thiol by LC-MS analysis; assay type: physicochemical
[7] = Drug level in DTT containing buffer treated with 3-((5-Phenyl-1,3,4-oxadiazol-2-yl)thio)benzo[b]thiophene-1,1-dioxide by LC-MS analysis; assay type: physicochemical

SMILES	CC50 at 24 h [1] [µM]	IC50 [2] [µM]	CC50 at 24 h [3] [µM]	IC50 [4] [nM]	MIC (Candida albicans) [µM]	MIC (Cryptococcus neoformans) [µM]	IC50 [5] [nM]	Drug metabolism [6]	Drug metabolism [7]
Nc1ccc(-c2nnc(SC3=CS(=O)(=O)c4ccccc43)o2)cc1	4	13.8	24	4500	> 179	33 (≈ 11.8 µg/mL)	1010		
O=S1(=O)C=C(Sc2nnc(-c3cccnc3)o2)c2ccccc21	4	6.3	14	2600	4 (≈ 1.37 µg/mL)	4 (≈ 1.37 µg/mL)	590		
COc1ccc(-c2nnc(SC3=CS(=O)(=O)c4ccccc43)o2)cc1	2	> 30	22	> 30000	172 (≈ 64.1 µg/mL)	172 (≈ 64.1 µg/mL)	1700		
O=S1(=O)C=C(Sc2nnc(-c3ccncc3)o2)c2ccccc21	4	8.6	17	2100	6 (≈ 2.06 µg/mL)	9 (≈ 3.09 µg/mL)	760		
O=S1(=O)C=C(Sc2nnc(-c3ccccn3)o2)c2ccccc21	5	13.2	24	4200	4 (≈ 1.37 µg/mL)	6 (≈ 2.06 µg/mL)	1060		
O=S1(=O)C=C(Sc2nnc(-c3ccccc3)o2)c2ccccc21	3	5.6	20	2100	6 (≈ 2.05 µg/mL)	6 (≈ 2.05 µg/mL)	370	Metabolite_Detected	
CC(=O)Nc1ccc(-c2nnc(SC3=CS(=O)(=O)c4ccccc43)o2)cc1	4	20.4	31	4400	> 160	> 160	160		
O=S1(=O)C=C(Sc2nnc(-c3ccccc3Cl)o2)c2ccccc21	4	7.2	25	1200	167 (≈ 62.9 µg/mL)	6 (≈ 2.26 µg/mL)	230		
COc1ccccc1-c1nnc(SC2=CS(=O)(=O)c3ccccc32)o1	3	9.9	16	3200	172 (≈ 64.1 µg/mL)	64 (≈ 23.8 µg/mL)	480		
S=c1[nH]nc(-c2ccccc2)o1									Metabolite_Detected
O=S1(=O)C=C(Sc2nnc(C3CCCCC3)o2)c2ccccc21	3	7.6	15	2200	46 (≈ 16 µg/mL)	7 (≈ 2.44 µg/mL)	670		
Cc1ccc(-c2nnc(SC3=CS(=O)(=O)c4ccccc43)o2)cc1	3	20.3	31	5700	90 (≈ 32.1 µg/mL)	22 (≈ 7.84 µg/mL)	410		
O=S1(=O)C=C(Sc2nnc(-c3ccc(Cl)cc3)o2)c2ccccc21	3	11.1	22	1500	167 (≈ 62.9 µg/mL)	16 (≈ 6.03 µg/mL)	490		
COc1c(C)c2c(c(O)c1C/C=C(\C)CCC(=O)O)C(=O)OC2 [MYCOPHENOLIC ACID]		0.26					120		
O=S1(=O)C=C(Sc2nnc(-c3cccc(Cl)c3)o2)c2ccccc21	6	10.1	27	1600	167 (≈ 62.9 µg/mL)	6 (≈ 2.26 µg/mL)	400		
OC(Cn1cncn1)(Cn1cncn1)c1ccc(F)cc1F [FLUCONAZOLE]					8 (≈ 2.45 µg/mL)	0.3 (≈ 0.0919 µg/mL)			
COC(=O)c1ccc(-c2nnc(SC3=CS(=O)(=O)c4ccccc43)o2)cc1	4	> 30	18	> 30000	> 160	60 (≈ 24 µg/mL)	340		
COc1cccc(-c2nnc(SC3=CS(=O)(=O)c4ccccc43)o2)c1	3	4.3	20	1200	172 (≈ 64.1 µg/mL)	8 (≈ 2.98 µg/mL)	150		
C[C@@H]1[C@H](O)[C@@H](C)/C=C/C=C/C=C/C=C/C=C/C=C/C=C/[C@H](O[C@@H]2O[C@H](C)[C@@H](O)[C@H](N)[C@@H]2O)C[C@@H]2O[C@](O)(C[C@@H](O)C[C@@H](O)[C@H](O)CC[C@@H](O)C[C@@H](O)CC(=O)O[C@H]1C)C[C@H](O)[C@H]2C(=O)O [AMPHOTERICIN B]					0.18 (≈ 0.166 µg/mL)	0.25 (≈ 0.231 µg/mL)			

Reference: ChEMBL document CHEMBL4265991 (Bioorg Med Chem, 2018)
